The record followed here is ChEMBL document CHEMBL1123964, “Potent, long-acting luteinizing hormone-releasing hormone antagonists containing new synthetic amino acids: N,N'-dialkyl-D-homoarginines” (J Med Chem, 1988).

Square brackets hold non-standard residues; d marks the D form. Peptide text beside a SMILES is read from it. d(hArg(Et2)) = CCN=C(NCC)NCCCC[C@@H](N)C(=O)O; dPhe(4-Cl) = N[C@H](Cc1ccc(Cl)cc1)C(=O)O; d2Nal = N[C@H](Cc1ccc2ccccc2c1)C(=O)O A value given as a limit tells only on which side of the number the result lay.

The target of experiment [1] is T1, Gonadotropin-releasing hormone receptor (Rattus norvegicus) (UniProt P30969).
T1 sequence (whole entry): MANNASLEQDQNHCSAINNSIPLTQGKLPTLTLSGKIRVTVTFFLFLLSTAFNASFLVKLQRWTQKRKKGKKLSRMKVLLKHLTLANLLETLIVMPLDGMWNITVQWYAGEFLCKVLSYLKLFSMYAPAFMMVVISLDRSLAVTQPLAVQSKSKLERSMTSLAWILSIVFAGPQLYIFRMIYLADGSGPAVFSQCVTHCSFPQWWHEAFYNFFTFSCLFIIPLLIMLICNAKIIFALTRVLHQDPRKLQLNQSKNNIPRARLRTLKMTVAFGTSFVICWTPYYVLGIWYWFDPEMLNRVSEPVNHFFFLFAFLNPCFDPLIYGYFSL
Briefly: Antiovulatory activity on proestrus was measured by administering as a solution in 50% propylene glycol / 0.9% saline in rat. The format is functional.

The target of experiment [2] is T1, Gonadotropin-releasing hormone receptor (Rattus norvegicus). Briefly: Antiovulatory activity on diestrus II following administration as a solution in corn oil (24h earlier) in rat. The format is functional, organism-based. The method in brief: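 Female rats with at least two normal 4-day cycles before the test cycle were selected. They received the analogue sc in corn oil at noon on diestrus II, 24 h before the proestrus dosing time. On the morning of expected estrus the oviducts were examined under a dissecting microscope, and freshly ovulated eggs were counted. ED50 was taken from percent ovulating versus log-dose, with 10 rats per dose group and usually three or more dose groups.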

`CCNC(=NCCCC[C@H](NC(=O)[C@H](CO)NC(=O)[C@@H](Cc1c[nH]c2ccccc12)NC(=O)[C@@H](Cc1ccc(Cl)cc1)NC(=O)[C@@H](Cc1ccc2ccccc2c1)NC(C)=O)C(=O)N[C@H](Cc1ccc2ccccc2c1)C(=O)N[C@@H](CC(C)C)C(=O)N[C@@H](CCCN=C(N)N)C(=O)N1CCC[C@H]1C(=O)N[C@H](C)C(N)=O)NCC` came in with an ED50 (ug injection-1) in experiment [1] of 1.6.
The same measure, in the same setting: with `CCCNC(=NCCCC[C@@H](NC(=O)[C@H](Cc1ccc(O)cc1)NC(=O)[C@H](CO)NC(=O)[C@@H](Cc1ccc2ccccc2c1)NC(=O)[C@@H](Cc1ccc(F)cc1)NC(=O)[C@@H](Cc1ccc2ccccc2c1)NC(C)=O)C(=O)N[C@@H](CC(C)C)C(=O)N[C@@H](CCCN=C(N)N)C(=O)N1CCC[C@H]1C(=O)NCC(N)=O)NCCC` the figure was 7.5.
As to `CCNC(=NCCCC[C@@H](NC(=O)[C@H](Cc1ccc(O)cc1)NC(=O)[C@H](CO)NC(=O)[C@@H](Cc1c[nH]c2ccccc12)NC(=O)[C@@H](Cc1ccc(Cl)cc1)NC(=O)[C@@H](Cc1ccc2ccccc2c1)NC(C)=O)C(=O)N[C@@H](Cc1ccccc1)C(=O)N[C@@H](CCCN=C(N)N)C(=O)N1CCC[C@H]1C(=O)N[C@H](C)C(N)=O)NCC` (Ac-[d2Nal][dPhe(4-Cl)][dW]SY[d(hArg(Et2))]FRP[dA]-NH2), the ED50 (ug injection-1) in experiment [1] is 0.75; in experiment [2], 8.
On the same counts, the results for `CCCCNC(=NCCCC[C@@H](NC(=O)[C@H](Cc1ccc(O)cc1)NC(=O)[C@H](CO)NC(=O)[C@@H](Cc1c[nH]c2ccccc12)NC(=O)[C@@H](Cc1ccc(Cl)cc1)NC(=O)[C@@H](Cc1ccc2ccccc2c1)NC(C)=O)C(=O)N[C@@H](CC(C)C)C(=O)N[C@@H](CCCN=C(N)N)C(=O)N1CCC[C@H]1C(=O)N[C@H](C)C(N)=O)NCCCC` are 3.4 and greater than 16.
On the same counts, the results for `CCNC(=O)[C@@H]1CCCN1C(=O)[C@H](CCCN=C(N)N)NC(=O)[C@H](CC(C)C)NC(=O)[C@@H](CCCCN=C(NCC)NCC)NC(=O)[C@H](Cc1ccc(O)cc1)NC(=O)[C@H](CO)NC(=O)[C@@H](Cc1c[nH]c2ccccc12)NC(=O)[C@@H](Cc1ccc(Cl)cc1)NC(=O)[C@@H](Cc1ccc2ccccc2c1)NC(C)=O` are 2.4 and greater than 16.
`CCNC(=NCCCC[C@@H](NC(=O)[C@H](Cc1ccc(O)cc1)NC(=O)[C@H](CO)NC(=O)[C@@H](Cc1ccncc1)NC(=O)[C@@H](Cc1ccc(Cl)cc1)NC(=O)[C@@H](Cc1ccc2ccccc2c1)NC(C)=O)C(=O)N[C@@H](CC(C)C)C(=O)N[C@@H](CCCN=C(N)N)C(=O)N1CCC[C@H]1C(=O)N[C@H](C)C(N)=O)NCC`: the ED50 (ug injection-1) in experiment [1] was found to be 1.7.
On the same count and under the same terms, the result for `CCNC(=NCCCC[C@H](NC(=O)[C@H](CO)NC(=O)[C@@H](Cc1c[nH]c2ccccc12)NC(=O)[C@@H](Cc1ccc(Cl)cc1)NC(=O)[C@@H](Cc1ccc2ccccc2c1)NC(C)=O)C(=O)N[C@H](Cc1ccc(O)cc1)C(=O)N[C@@H](Cc1c[nH]c2ccccc12)C(=O)N[C@@H](CCCN=C(N)N)C(=O)N1CCC[C@H]1C(=O)N[C@H](C)C(N)=O)NCC` reads 11.5.
As to `CCNC(=NCCCC[C@@H](NC(=O)[C@H](Cc1ccc(O)cc1)NC(=O)[C@H](CO)NC(=O)[C@@H](Cc1cccnc1)NC(=O)[C@@H](Cc1ccc(Cl)cc1)NC(=O)[C@@H](Cc1ccc2ccccc2c1)NC(C)=O)C(=O)N[C@@H](CC(C)C)C(=O)N[C@@H](CCCN=C(N)N)C(=O)N1CCC[C@H]1C(=O)N[C@H](C)C(N)=O)NCC`, the ED50 (ug injection-1) in experiment [1] was 0.6; in experiment [2], greater than 4.
`CCNC(=NCCCC[C@@H](NC(=O)[C@H](Cc1ccc(O)cc1)NC(=O)[C@H](CO)NC(=O)[C@@H](Cc1c[nH]c2ccccc12)NC(=O)[C@@H](Cc1ccc(F)cc1)NC(=O)[C@@H](Cc1ccc2ccccc2c1)NC(C)=O)C(=O)N[C@@H](CC(C)C)C(=O)N[C@@H](CCCN=C(N)N)C(=O)N1CCC[C@H]1C(=O)NCC(N)=O)NCCCN(C)C` yielded an ED50 (ug injection-1) in experiment [1] greater than 2.
The compound `CC/N=C(\NCCCC[C@@H](NC(=O)[C@H](Cc1ccc(O)cc1)NC(=O)[C@H](CO)NC(=O)[C@@H](Cc1c[nH]c2ccccc12)NC(=O)[C@@H](Cc1ccc(Cl)cc1)NC(=O)[C@@H](Cc1ccc(Cl)cc1)NC(C)=O)C(=O)N[C@@H](CC(C)C)C(=O)N[C@@H](CCCN=C(N)N)C(=O)N1CCC[C@H]1C(=O)NCC(N)=O)NCCCN(C)C` yielded an ED50 (ug injection-1) in experiment [1] greater than 2.
Same read-out and setting: with `CCNC(=NCCCC[C@H](NC(=O)[C@H](CO)NC(=O)[C@@H](Cc1c[nH]c2ccccc12)NC(=O)[C@@H](Cc1ccc(Cl)cc1)NC(=O)[C@@H](Cc1ccc2ccccc2c1)NC(C)=O)C(=O)N[C@H](Cc1ccc(O)cc1)C(=O)N[C@@H](CC(C)C)C(=O)N[C@@H](CCCN=C(N)N)C(=O)N1CCC[C@H]1C(=O)N[C@H](C)C(N)=O)NCC` the figure was 1.7; with `CCNC(=NCCCC[C@@H](NC(C)=O)C(=O)N[C@H](Cc1ccc(Cl)cc1)C(=O)N[C@H](Cc1c[nH]c2ccccc12)C(=O)N[C@@H](CO)C(=O)N[C@@H](Cc1ccc(O)cc1)C(=O)N[C@H](Cc1ccc2ccccc2c1)C(=O)N[C@@H](CC(C)C)C(=O)N[C@@H](CCCN=C(N)N)C(=O)N1CCC[C@H]1C(=O)N[C@H](C)C(N)=O)NCC`, 8.
On the same count and under the same terms, with `CCNC(=NCCCC[C@@H](NC(=O)[C@H](Cc1ccc(O)cc1)NC(=O)[C@H](CO)NC(=O)[C@@H](Cc1c[nH]c2ccccc12)NC(=O)[C@@H](Cc1ccc(Cl)cc1)NC(=O)[C@@H](Cc1ccc2ccccc2c1)NC(C)=O)C(=O)N[C@@H](Cc1c[nH]c2ccccc12)C(=O)N[C@@H](CCCN=C(N)N)C(=O)N1CCC[C@H]1C(=O)N[C@H](C)C(N)=O)NCC` the figure was 1.2.
Take `CCNC(=NCCCC[C@@H](NC(=O)[C@H](Cc1ccc(O)cc1)NC(=O)[C@H](CO)NC(=O)[C@@H](Cc1c[nH]c2ccccc12)NC(=O)[C@@H](Cc1ccc(Cl)cc1)NC(=O)[C@@H](Cc1ccc2ccccc2c1)NC(C)=O)C(=O)N[C@@H](CC(C)C)C(=O)N[C@@H](CCCN=C(N)N)C(=O)N1CCC[C@H]1C(=O)NNC(N)=O)NCC`: the ED50 (ug injection-1) in experiment [1] stood at 0.55; in experiment [2], 9.5.
For `CC(=O)N[C@H](Cc1ccc(Cl)cc1)C(=O)N[C@H](Cc1ccc(Cl)cc1)C(=O)N[C@H](Cc1c[nH]c2ccccc12)C(=O)N[C@@H](CO)C(=O)N[C@@H](Cc1ccc(O)cc1)C(=O)N[C@H](CCCCN=C(NC(C)C)NC(C)C)C(=O)N[C@@H](CC(C)C)C(=O)N[C@@H](CCCN=C(N)N)C(=O)N1CCC[C@H]1C(=O)N[C@H](C)C(N)=O`, in that order: 16 and greater than 16.
As to `CCNC(=NCCCC[C@@H](NC(=O)[C@H](Cc1ccc(O)cc1)NC(=O)[C@H](CO)NC(=O)[C@@H](Cc1c[nH]c2ccccc12)NC(=O)[C@@H](Cc1ccc(Cl)cc1)NC(=O)[C@@H](Cc1ccc2ccccc2c1)NC(C)=O)C(=O)N[C@@H](CC(C)C)C(=O)N[C@@H](CCCN=C(N)N)C(=O)N1CCC[C@H]1C(=O)N[C@H](C)C(N)=O)NCC` (stereo in doubt; 25), the ED50 (ug injection-1) in experiment [1] was 0.5; in experiment [2], less than 4.
In experiment [1], `CCCCCCNC(=NCCCC[C@@H](NC(=O)[C@H](Cc1ccc(O)cc1)NC(=O)[C@H](CO)NC(=O)[C@@H](Cc1c[nH]c2ccccc12)NC(=O)[C@@H](Cc1ccc(F)cc1)NC(=O)[C@@H](CO)NC(C)=O)C(=O)N[C@@H](CC(C)C)C(=O)N[C@@H](CCCN=C(N)N)C(=O)N1CCC[C@H]1C(=O)NCC(N)=O)NCCCCCC` yielded an ED50 (ug injection-1) of 16.
The same measure, in the same setting: the result for `CCNC(=NCCCC[C@@H](NC(=O)[C@H](Cc1ccc(O)cc1)NC(=O)[C@H](CO)NC(=O)[C@@H](Cc1ccc2ccccc2c1)NC(=O)[C@@H](Cc1ccc(Cl)cc1)NC(=O)[C@@H](Cc1c[nH]c2ccccc12)NC(C)=O)C(=O)N[C@@H](CC(C)C)C(=O)N[C@@H](CCCN=C(N)N)C(=O)N1CCC[C@H]1C(=O)N[C@H](C)C(N)=O)NCC` reads 5.5.
The compound `CCCCCCNC(=NCCCC[C@@H](NC(=O)[C@H](Cc1ccc(O)cc1)NC(=O)[C@H](CCCN)NC(=O)[C@@H](Cc1c[nH]c2ccccc12)NC(=O)[C@@H](Cc1ccc(Cl)cc1)NC(=O)[C@@H](Cc1ccc(Cl)cc1)NC(C)=O)C(=O)N[C@@H](CC(C)C)C(=O)N[C@@H](CCCN=C(N)N)C(=O)N1CCC[C@H]1C(=O)N[C@H](C)C(N)=O)NCCCCCC` had an ED50 (ug injection-1) in experiment [1] greater than 16.
Still for that read-out and setting: the result for `CCNC(=NCCCC[C@H](NC(=O)[C@H](CO)NC(=O)[C@@H](Cc1c[nH]c2ccccc12)NC(=O)[C@@H](Cc1ccc(Cl)cc1)NC(=O)[C@@H](CCCCN=C(NCC)NCC)NC(C)=O)C(=O)N[C@H](Cc1ccc(O)cc1)C(=O)N[C@@H](Cc1c[nH]c2ccccc12)C(=O)N[C@@H](CCCN=C(N)N)C(=O)N1CCC[C@H]1C(=O)N[C@H](C)C(N)=O)NCC` reads greater than 16.
On the same count and under the same terms, with `CCNC(=NCCCC[C@@H](NC(=O)[C@H](Cc1ccc(O)cc1)NC(=O)[C@H](CO)NC(=O)[C@@H](Cc1c[nH]c2ccccc12)NC(=O)[C@@H](Cc1ccc(F)cc1)NC(=O)[C@@H](Cc1ccc2ccccc2c1)NC(C)=O)C(=O)N[C@@H](CC(C)C)C(=O)N[C@@H](CCCN=C(N)N)C(=O)N1CCC[C@H]1C(=O)N[C@H](C)C(N)=O)NCC` the figure was 0.4.
The same measure, in the same setting: with `CCNC(=NCCCC[C@@H](NC(=O)[C@H](Cc1ccc(O)cc1)NC(=O)[C@H](CO)NC(=O)[C@@H](Cc1cccnc1)NC(=O)[C@@H](Cc1ccc(F)cc1)NC(=O)[C@@H](Cc1ccc2ccccc2c1)NC(C)=O)C(=O)N[C@@H](CC(C)C)C(=O)N[C@@H](CCCN=C(N)N)C(=O)N1CCC[C@H]1C(=O)N[C@H](C)C(N)=O)NCC` the figure was 0.7.
